Test results: ChEMBL document CHEMBL1914282 (J Med Chem, 2011)
Calls of active or inactive are those of the source. The rule behind the calls is not given here.

Assays:
[1] = target: T1, G-protein coupled receptor 35 (Homo sapiens, UniProt Q9HC97); assay: Agonist activity at GPR35 in human HT-29 cells after 1 hr by dynamic mass redistribution assay relative to zaprinast; type: functional, cell-based; design: concentration or dose not given beside the values
Method in brief: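 HT-29 monolayer grown overnight on resonant waveguide grating biosensor plates. Cells washed twice, held in HBSS (20 mM Hepes, pH 7.1) for 1 h at 26 °C, then a 2 min baseline taken before compound addition. Response recorded as resonant wavelength shift (pm) over 1 h. […] Compounds diluted from 10 mM DMSO stocks.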

[2] = target: T1, G-protein coupled receptor 35; assay: Agonist activity at GPR35 in human HT-29 cells assessed as desensitization of 1 uM zaprinast-induced DMR after 1 hr by dynamic mass redistribution assay; type: functional, cell-based
[3] = target: T1, G-protein coupled receptor 35; assay: Agonist activity at GPR35 in human U20S cells expressing beta-lactamase and GPR35-GA14-VP16 transcription factor fusion protein assessed as transcriptional activation after 5 hrs by tango beta-arrestin translocation reporter assay; type: functional, cell-based, U2OS
Method in brief: (§1)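 Tango GPR35-bla U2OS cells, which express GPR35–TEV site–Gal4-VP16 and β-arrestin/TEV protease, seeded at 10000 cells/well and cultured overnight. Ligand stimulation for 5 h at 37 °C/5% CO2, then 2 h with LiveBLAzer FRET B/G substrate.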

[4] = target: T1, G-protein coupled receptor 35; assay: Agonist activity at GPR35 in human U20S cells expressing beta-lactamase and GPR35-GA14-VP16 transcription factor fusion protein assessed as transcriptional activation after 5 hrs by tango beta-arrestin translocation reporter assay relative to zaprinast; type: functional, cell-based; settings: U2OS
Method in brief: as §1, with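 “substrate. Coumarin:fluorescein ratio read as reporter response, doses up to 128 μM, n = 4.” for “substrate.”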

[5] = target: T1, G-protein coupled receptor 35; assay: Agonist activity at GPR35 in human HT-29 cells after 1 hr by dynamic mass redistribution assay; type: functional, cell-based
Method in brief: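 HT-29 monolayer grown overnight on resonant waveguide grating biosensor plates. Cells washed twice, held in HBSS (20 mM Hepes, pH 7.1) for 1 h at 26 °C, then a 2 min baseline taken before compound addition. Response recorded as resonant wavelength shift (pm) over 1 h. Compounds diluted from 10 mM DMSO stocks.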

[6] = target: T1, G-protein coupled receptor 35; assay: Agonist activity at GPR35 in human HT-29 cells after 1 hr by dynamic mass redistribution assay in presence of GPR35 antagonist SPB05142; type: functional, cell-based
[7] = target: T1, G-protein coupled receptor 35; assay: Agonist activity at GPR35 in human HT-29 cells after 1 hr by dynamic mass redistribution assay in presence of 64 uM GPR35 antagonist SPB05142; type: functional, cell-based
[8] = target: T1, G-protein coupled receptor 35; assay: Agonist activity at GPR35 in human U20S cells expressing beta-lactamase and GPR35-GA14-VP16 transcription factor fusion protein assessed as transcriptional activation up to 128 uM after 5 hrs by tango beta-arrestin translocation reporter assay; type: functional, cell-based; settings: U2OS
Method in brief: as §1, with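 “substrate. Coumarin:fluorescein ratio read as reporter response, doses up to 128 μM, n = 4.” for “substrate.”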

[9] = test system: HT-29; assay: Induction of dynamic mass redistribution in human HT-29 cells transfected with receptor-targeting iRNA-based shRNA for GPR35 knock out at 10 uM; type: functional, cell-based
Method in brief: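 HT-29 seeded on biosensor plates at 5000 cells/well, 24 h at 37 °C. Transiently transfected with GFP-tagged shRNA plasmids against human GPR35, or control plasmid, at 0.05 μg DNA per well. Medium changed on day 3. About 48 h post-transfection, DMR agonist assay run with compounds at 10 μM, four replicates.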

[10] = target: T1, G-protein coupled receptor 35; assay: Agonist activity at GPR35 in human HT-29 cells assessed as receptor internalization at 1 uM after 1 hr by fluorescence imaging; type: functional, cell-based
Method in brief: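 HT-29 seeded in chamber slides at 10000 cells/well and grown 24 h at 37 °C. Cells exposed to compound or DMSO for 1 h at 37 °C, fixed in 4% formaldehyde, then blocked and permeabilized. Stained with anti-GPR35 (intracellular domain, 1:500, 24 h), then a fluorescent secondary antibody (1:500, 1 h, room temperature). GPR35 location assessed by confocal imaging.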

T1 sequence (Q9HC97 whole entry): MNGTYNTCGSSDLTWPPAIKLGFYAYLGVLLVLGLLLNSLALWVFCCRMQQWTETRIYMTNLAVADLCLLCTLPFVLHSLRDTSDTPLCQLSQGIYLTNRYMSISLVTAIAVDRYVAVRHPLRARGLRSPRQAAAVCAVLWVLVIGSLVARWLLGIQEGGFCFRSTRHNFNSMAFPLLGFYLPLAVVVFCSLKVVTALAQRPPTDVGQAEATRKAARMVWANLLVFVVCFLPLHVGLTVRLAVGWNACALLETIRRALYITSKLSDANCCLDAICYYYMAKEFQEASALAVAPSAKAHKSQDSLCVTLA

SMILES | Activity [1] | IC50 [2] | EC50 ([3]; read-out: EC50) | Activity [4] | EC50 [5] | Activity [6] | Activity [7] | Activity [8] | Activity [9] | EC50 ([3]; u2os) | Activity [10]
CC1=C(C#N)C(=C(C#N)C#N)OC1(c1ccccc1)C(F)(F)F (configuration not stated) | 99% | 1.94 µM | > 50 µM | 14% | 3.5 µM | inactive | inactive |  |  |  | 
CC1=C(C#N)C(=C(C#N)C#N)OC12c1ccccc1-c1ccccc12 | 90% | 21.6 µM |  |  | 6.6 µM | inactive | inactive | inactive |  |  | 
CCCOc1ccccc1-c1nc2[nH]nnc2c(=O)[nH]1 |  |  |  |  |  |  |  |  | inactive |  | 
Cc1csc2c1sc1cc(C(=O)O)sc12 | 118% | 6.07 µM | > 50 µM | 19% | 6 µM | Active | Active |  | inactive |  | 
CCCCc1ccc(C2(C)OC(=C(C#N)C#N)C(C#N)=C2C)cc1 (configuration not stated) |  | 6.4 µM |  |  | 15.3 µM |  |  |  |  | Not Active | 
CCCCCCCCc1c(C(=O)O)sc2c(Br)csc12 | 103% | 1.05 µM | > 50 µM | 8% | 1.46 µM | inactive | inactive |  |  |  | 
CCCCCCCCCCCCCc1c(C(=O)O)sc2c(Br)csc12 | 77% | 1.87 µM |  | inactive | 2.31 µM | inactive | inactive | inactive |  | Not Active | 
CC1=C(C#N)C(=C(C#N)C#N)OC1(C)c1c(F)c(F)c(F)c(F)c1F (configuration not stated) |  | 4.48 µM |  |  | 3.35 µM |  |  |  |  | Not Active | 
CCCCCCc1c(C(=O)O)sc2ccsc12 | 99% | 1.49 µM | > 50 µM | 20% | 3.44 µM | Active | Active |  |  |  | 
CCOC(=O)c1sc2c(Br)csc2c1C |  |  |  |  |  |  |  |  |  | Not Active | 
CCCCCCCCCCCCCCCc1c(C(=O)O)sc2c(Br)csc12 |  | 5.92 µM |  |  | 4.56 µM |  |  |  |  | Not Active | 
CC1=C(C#N)C(=C(C#N)C#N)OC1(C)c1ccc(F)cc1F (configuration not stated) |  | 48.9 µM |  |  | 53.9 µM |  |  |  |  | Not Active | 
O=C(O)c1cc2sccc2s1 |  | 57 µM |  |  | 42.4 µM |  |  |  |  | Not Active | 
CC1=C(C#N)C(=C(C#N)C#N)OC12CCCCC2 | 106% | 16.4 µM | > 50 µM | Active | 45.9 µM | Active | Active |  |  |  | 
CCCCCCCCCCCc1c(C(=O)O)sc2c(Br)csc12 | 87% | 0.57 µM | 22.7 µM | 55% | 1.89 µM | inactive | inactive |  |  |  | 
CC1=C(C#N)C(=C(C#N)C#N)OC1(C)c1ccc(Cl)c(Cl)c1Cl (configuration not stated) | 90% | 10.3 µM |  |  | 11.1 µM | Active | Active | inactive |  |  | 
CC1=C(C#N)C(=C(C#N)C#N)OC1(C)c1ccc(Cl)c(Cl)c1 (configuration not stated) | 97% | 0.06 µM | 10.2 µM | 29% | 0.032 µM | inactive | inactive |  | inactive |  | 
CCCCCCc1csc2cc(C(=O)O)sc12 | 103% | 4.69 µM | > 50 µM | 9% | 9.4 µM | inactive | inactive |  |  |  | 
Cc1c(C(=O)O)sc2c(Br)csc12 | 105% | 0.11 µM | 15 µM | 104% | 0.064 µM | inactive | inactive |  | inactive |  | Active
CC1=C(C#N)C(=C(C#N)C#N)OC1(C)C | 87% | 12.1 µM | > 50 µM | Active | 17.1 µM | inactive | inactive |  | inactive |  | 
